Data set [1] concerns CCRF-CEM. Nature of the data set: Stability in human CEM cells assessed as intracellular radioactive triphosphate metabolite accumulation at 2 uM incubated for 24 hrs measured after 24 hrs of compound removal assessed per 10^6 cells. In kind it is ADME, cell-based. The gist of the method: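 CEM cells were loaded with 2 µM [3H]analog (75 mCi/mmol) for 24 h, washed, and resuspended in drug-free medium. Intracellular metabolites were then measured by SAX-HPLC with radiometric detection at 0, 2, 4, 8, 12 and 24 h after removal. Values are pmol/10^6 cells, mean ± SD of three experiments.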

In data set [2] the test system is CCRF-CEM. Put plainly: Drug metabolism in human CEM cells assessed as radioactive 2', 3'-didehydro-3'-deoxy-4'-ethynylthymidine triphosphate accumulation at 2 uM assessed per 10^6 cells. The settings on record: TDE = time-dependent effect. In kind it is ADME, cell-based. Summed up:
(§1)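 CEM cells (2 x 10^7/ml) in RPMI 1640 with 10% dialyzed FBS were incubated at 37°C with 2 µM [3H]analog (75 mCi/mmol) and harvested at 2, 4, 8, 12, 16 and 24 h. Cells were washed in ice-cold PBS with 20 µM dipyridamole and extracted with 15% TCA. Neutralized extracts were separated on a Partisil SAX column with an H2O to 300 mM potassium phosphate gradient and radiometric detection, reported as pmol/10^6 cells, mean ± SD of three experiments.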

The subject of data set [3] is Human immunodeficiency virus 1. Put plainly: Antiviral activity against 0.1 MOI HIV1 3B in 24 hrs pretreated human TZM-b1 cells infected 0 hr post drug removal assessed as inhibition of viral replication at 6 uM measured 24 hrs postinfection by luciferase assay. Particulars: Human immunodeficiency virus 1, 3B. In kind it is functional. The gist of the method:
(§2)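 TZM-bl cells were plated in phenol red-free RPMI 1640, allowed to adhere 15–18 h at 37°C, then exposed to a range of drug concentrations for 24 h. Medium was changed to remove extracellular drug, and cells were infected with HIV-1 IIIB (MOI 0.1) at 0, 24 or 48 h after removal. Luciferase was read 24 h post-infection with uninfected-cell background subtracted, in quintuple wells, and expressed relative to no-drug wells.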

The test system of data set [4] is RKO. Nature of the data set: Drug metabolism in doxycyclin-induced Tet-On gene expressing human RKO cells producing 3-phosphoglycerate kinase assessed as increase in radioactive 2', 3'-didehydro-3'-deoxy-4'-ethynylthymidine triphosphate accumulation at 2 uM after 16 hrs assessed per 10^6 cells by HPLC analysis relative to control. In kind it is ADME, cell-based. The gist of the method: (§3)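 Tet-On PGK RKO cells (5 x 10^5 per dish) were induced with doxycycline at 0, 50 or 100 ng/ml for 48 or 72 h, then given 2 µM [5'-3H]4'-Ed4T (478 mCi/mmol) for 16 h. Cells were washed in cold PBS with 20 µM dipyridamole and extracted with 15% TCA. Neutralized extracts went through SAX-HPLC with radiometric detection, expressed as pmol/10^6 cells, mean of three experiments.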

The test system of data set [5] is RKO. Put plainly: Drug metabolism in doxycyclin-induced Tet-On gene expressing human RKO cells producing thymidylate kinase assessed as radioactive 2', 3'-didehydro-3'-deoxy-4'-ethynylthymidine diphosphate accumulation after 16 hrs assessed per 10^6 cells by HPLC analysis. In kind it is ADME, cell-based. The gist of the method: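 TMPK Tet-On RKO cells were seeded at 5 x 10^5 per dish with doxycycline at 0, 50 or 3,000 ng/ml for 48 or 72 h, then pulsed for 16 h with 2 µM [5'-3H]4'-Ed4T (478 mCi/mmol). After a cold PBS wash containing 20 µM dipyridamole, cells were extracted with 15% TCA and neutralized with trioctylamine/trichlorotrifluoroethane. Metabolites were quantified by radio-HPLC as pmol/10^6 cells, n=3.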

The test system of data set [6] is Human immunodeficiency virus 1. Put plainly: Antiviral activity against 0.1 MOI HIV1 3B in 24 hrs pretreated human TZM-b1 cells infected 0 hr post drug removal assessed as inhibition of viral replication at 2 uM measured 24 hrs postinfection by luciferase assay. In kind it is functional. Particulars: Human immunodeficiency virus 1, 3B. Summed up: as §2
The test system of data set [7] is CCRF-CEM. Put plainly: Drug metabolism in human CEM cells assessed as radioactive 2', 3'-didehydro-3'-deoxy-4'-ethynylthymidine diphosphate accumulation after 12 hrs assessed per 10^6 cells. In kind it is ADME, cell-based. The gist of the method:
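For the dose series, CEM cells took up [3H]4'-Ed4T at 0.2/0.25, 0.5, 1 and 2 µM (150 mCi/mmol) for 12 h. TCA extracts were neutralized and the mono-, di- and triphosphates resolved by SAX-HPLC with radioactivity detection. Values are pmol/10^6 cells, mean ± SD, three independent experiments.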

The test system of data set [8] is Human immunodeficiency virus 1. Nature of the data set: Antiviral activity against 0.1 MOI HIV1 3B infected in human TZM-b1 cells assessed as inhibition of viral replication at 6 uM after 24 hrs by luciferase assay. In kind it is functional. The settings on record: Human immunodeficiency virus 1, 3B, TZM-b1, 24 h. Summed up: (§4)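 TZM-bl cells in phenol red-free RPMI 1640 were infected with HIV-1 IIIB (MOI 0.1) at the time of adding drug at various concentrations, and drug and virus stayed together for 24 h. Lysate luciferase was measured with uninfected background subtracted, in quintuple wells. Inhibition was the mean signal relative to drug-free infected cells.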

Data set [9] has as its system Human immunodeficiency virus 1. Nature of the data set: Antiviral activity against 0.1 MOI HIV1 3B in 24 hrs pretreated human TZM-b1 cells infected 0 hr post drug removal assessed as inhibition of viral replication at 1 uM measured 24 hrs postinfection by luciferase assay. In kind it is functional. Particulars: Human immunodeficiency virus 1, 3B. The gist of the method: as §2

Data set [10] concerns CCRF-CEM. Put plainly: Drug metabolism in human CEM cells assessed as radioactive stavudine monophosphate accumulation at 2 uM assessed per 10^6 cells. In kind it is ADME, cell-based. The settings on record: TDE = time-dependent effect. Summed up: as §1
Data set [11] relates to Human immunodeficiency virus 1. Put plainly: Antiviral activity against 0.1 MOI HIV1 3B in 24 hrs pretreated human TZM-b1 cells infected 24 hrs post drug removal assessed as inhibition of viral replication at 1 uM measured 24 hrs postinfection by luciferase assay. Particulars: Human immunodeficiency virus 1, 3B. In kind it is functional. Summed up: as §2
Data set [12] concerns RKO. Put plainly: Drug metabolism in doxycyclin-induced Tet-On gene expressing human RKO cells producing 3-phosphoglycerate kinase assessed as radioactive 2', 3'-didehydro-3'-deoxy-4'-ethynylthymidine triphosphate accumulation after 16 hrs assessed per 10^6 cells by HPLC analysis. In kind it is ADME, cell-based. Summed up:
as §3

Data set [13] has as its system CCRF-CEM. Nature of the data set: Drug metabolism in human CEM cells assessed as radioactive 2', 3'-didehydro-3'-deoxy-4'-ethynylthymidine monophosphate accumulation after 12 hrs assessed per 10^6 cells. In kind it is ADME, cell-based. The gist of the method: as §1
Data set [14] relates to Human immunodeficiency virus 1. Put plainly: Antiviral activity against 0.1 MOI HIV1 3B in 24 hrs pretreated human TZM-b1 cells infected 24 hrs post drug removal assessed as inhibition of viral replication at 1 to 6 uM measured 24 hrs postinfection by luciferase assay.
Data set [15] concerns CCRF-CEM. Nature of the data set: Drug metabolism in human CEM cells assessed as radioactive 2', 3'-didehydro-3'-deoxy-4'-ethynylthymidine monophosphate accumulation at 2 uM assessed per 10^6 cells. In kind it is ADME, cell-based. The settings on record: TDE = time-dependent effect. Summed up: as §1
The test system of data set [16] is Human immunodeficiency virus 1. Put plainly: Antiviral activity against 0.1 MOI HIV1 3B in 24 hrs pretreated human TZM-b1 cells infected 0 hr post drug removal assessed as inhibition of viral replication at 4 uM measured 24 hrs postinfection by luciferase assay. In kind it is functional. The settings on record: Human immunodeficiency virus 1, 3B. The gist of the method: as §2

Data set [17] deals with CCRF-CEM. Put plainly: Drug metabolism in human CEM cells assessed as radioactive zidovudine diphosphate accumulation at 2 uM assessed per 10^6 cells. In kind it is ADME, cell-based. Particulars: TDE = time-dependent effect. Summed up: as §1
Data set [18] deals with Human immunodeficiency virus 1. Put plainly: Antiviral activity against 0.1 MOI HIV1 3B infected in human TZM-b1 cells assessed as inhibition of viral replication after 24 hrs by luciferase assay. In kind it is functional, organism-based. The gist of the method: as §4
Data set [19] relates to Human immunodeficiency virus 1. Nature of the data set: Antiviral activity against 0.1 MOI HIV1 3B infected in human TZM-b1 cells assessed as inhibition of viral replication at 2 uM after 24 hrs by luciferase assay. In kind it is functional. Particulars: Human immunodeficiency virus 1, 3B, TZM-b1, 24 h. The gist of the method:
as §4

The test system of data set [20] is CCRF-CEM. Nature of the data set: Drug metabolism in human CEM cells assessed as radioactive 2', 3'-didehydro-3'-deoxy-4'-ethynylthymidine diphosphate accumulation at 2 uM assessed per 10^6 cells. In kind it is ADME, cell-based. The settings on record: TDE = time-dependent effect. Summed up:
as §1

The source made the active and inactive calls. The calls are words filed in the database; no cut-off is given here. A value given as a limit tells only on which side of the number the result lay.

In general, inhibition refers to how much of the control response was suppressed. `C#C[C@@]1(CO)C=C[C@H](n2cc(C)c(=O)[nH]c2=O)O1` [CENSAVUDINE]: the Stability with CCRF-CEM [1] was found to be 0.2 pmol. In addition, the Activity result is recorded as “tde” with CCRF-CEM [2]; “Dose-dependent effect” in the data set on RKO [5]; “Dose-dependent effect” with CCRF-CEM [7]; “tde” in the data set with CCRF-CEM [10]; “Dose-dependent effect” with RKO [12]; “Dose-dependent effect” in the data set with CCRF-CEM [13]. Moreover, the Activity result in the data set on CCRF-CEM [15], with CCRF-CEM [17] and in the data set with CCRF-CEM [20] was “tde” in each case. The inhibition at 6 µM in data set [3] and in [8] was 50% each time. The “fold change (FC)” value with RKO [4] worked out at 2.3. The inhibition at 2 µM in [6] and in data set [19] was 50% throughout. The inhibition at 1 µM is 50% in data set [9] and greater than 50% in data set [11]. For the same compound, the inhibition entry in data set [14] is “Active”. The inhibition at 4 µM in data set [16] was determined as 50%. The inhibition result in [18] is “Dose-dependent effect”.

The values above are taken from ChEMBL document CHEMBL1137646, “Intracellular metabolism and persistence of the anti-human immunodeficiency virus activity of 2',3'-didehydro-3'-deoxy-4'-ethynylthymidine, a novel thymidine analog” (Antimicrob Agents Chemother, 2007).
